For test [1], the target named is T1, Renin (Homo sapiens, UniProt P00797).
T1 sequence (P00797 whole entry): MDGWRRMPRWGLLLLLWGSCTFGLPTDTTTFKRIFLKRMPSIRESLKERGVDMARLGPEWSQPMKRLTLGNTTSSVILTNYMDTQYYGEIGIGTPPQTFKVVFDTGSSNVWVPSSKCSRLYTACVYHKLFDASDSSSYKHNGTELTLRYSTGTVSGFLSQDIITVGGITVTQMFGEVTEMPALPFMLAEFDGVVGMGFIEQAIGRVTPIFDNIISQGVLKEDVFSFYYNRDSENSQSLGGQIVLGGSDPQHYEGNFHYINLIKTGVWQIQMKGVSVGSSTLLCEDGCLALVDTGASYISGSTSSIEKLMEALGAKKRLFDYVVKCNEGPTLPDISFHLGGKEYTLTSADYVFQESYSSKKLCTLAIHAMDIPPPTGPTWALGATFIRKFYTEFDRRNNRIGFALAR
In words: Inhibition of human plasma renin. The format is cell-free. An outline of the steps:
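Renin in reconstituted lyophilized human plasma (high- or low-renin lots), acting on endogenous angiotensinogen. Angiotensin I was measured by radioimmunoassay at pH 7.4 phosphate, 37 °C, with 8-hydroxyquinoline or PMSF as angiotensinase inhibitor. Inhibitor stocks were 1.00×10⁻³ M in methanol or acetic acid. IC50 taken from several concentrations bracketing it.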

Test [2] addresses T1, Renin. In words: Inhibition of human kidney renin. In a few lines: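 Fluorometric assay with a synthetic tetradecapeptide substrate, pH 7.20 citrate/phosphate, 37 °C. Ki obtained by fitting to a competitive inhibition equation, sometimes from data pooled across two independent experiments. Reproducible within ±20%.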
The next test has as its target Renin (Canis familiaris). In words: Inhibition of Renin.
A further test is filed under the species Mus musculus. Nature of the test: The compound was tested for inhibition of mouse submaxillary renin. Type of test: functional. An outline of the steps: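 Mouse submaxillary gland renin was run like the human kidney renin assay: synthetic tetradecapeptide substrate, fluorometric read-out, pH 7.20 citrate/phosphate, 37 °C. Ki came from a competitive inhibition fit.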

A further test has as its target Pepsin A (Sus scrofa, UniProt P00791). Nature of the test: The compound was tested for inhibition of porcine pepsin.
The next test has as its target T2, Rhizopuspepsin (Rhizopus microsporus var. chinensis, UniProt P06026).
T2 sequence (P06026 whole entry): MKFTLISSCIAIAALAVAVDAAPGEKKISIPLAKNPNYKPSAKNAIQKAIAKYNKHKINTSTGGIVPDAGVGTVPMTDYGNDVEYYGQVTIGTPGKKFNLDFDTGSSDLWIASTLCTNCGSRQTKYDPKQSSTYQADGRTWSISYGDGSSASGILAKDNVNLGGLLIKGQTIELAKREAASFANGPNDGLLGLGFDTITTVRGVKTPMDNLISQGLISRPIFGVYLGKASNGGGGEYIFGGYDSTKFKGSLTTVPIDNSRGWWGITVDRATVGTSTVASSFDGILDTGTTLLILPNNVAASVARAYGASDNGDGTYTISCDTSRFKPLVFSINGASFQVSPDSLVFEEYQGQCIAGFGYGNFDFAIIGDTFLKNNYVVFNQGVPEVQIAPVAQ
In words: Inhibition of rhizopuspepsin. An outline of the steps:
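IC50 came from several inhibitor concentrations and was converted to Ki by the Cha equation, assuming competitive inhibition.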

Each structure is given as a SMILES string. Residues, ends and D or L forms follow the SMILES beside them.

Sequence of Pepsin A (P00791 whole entry): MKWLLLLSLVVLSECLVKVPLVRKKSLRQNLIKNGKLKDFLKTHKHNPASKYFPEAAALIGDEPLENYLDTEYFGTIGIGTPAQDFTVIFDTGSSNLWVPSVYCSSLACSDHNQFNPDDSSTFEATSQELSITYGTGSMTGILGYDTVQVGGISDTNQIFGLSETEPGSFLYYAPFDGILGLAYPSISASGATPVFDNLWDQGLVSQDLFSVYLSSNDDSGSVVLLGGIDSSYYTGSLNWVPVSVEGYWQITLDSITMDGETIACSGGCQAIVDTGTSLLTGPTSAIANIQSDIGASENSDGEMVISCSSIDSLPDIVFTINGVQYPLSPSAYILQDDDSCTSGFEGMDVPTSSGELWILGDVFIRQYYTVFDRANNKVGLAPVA

What is called IC50 is the concentration at which inhibition is half-maximal. High values mean a need for much substance, low ones inhibition by little substance. Usually Ki stands for the dissociation constant of the complex between target and ligand, obtained from inhibition or displacement. Lower therefore signals tighter binding. For `CC(C)C[C@H](NC(=O)C[C@H](O)[C@H](CC1CCCCC1)NC(=O)[C@H](Cc1c[nH]cn1)NC(=O)COc1ccccc1)C(=O)N[C@@H](Cc1ccccc1)C(N)=O`, the IC50 at Renin [1] was 1000 nM; against Renin (Canis familiaris), above 1000 nM. The molecule further displayed a Ki at Renin [2] of 14 nM.
In the case of `CC(C)C[C@H](NC(=O)C[C@H](O)[C@H](Cc1ccccc1)NC(=O)[C@H](Cc1c[nH]cn1)NC(=O)COc1ccccc1)C(=O)N[C@@H](Cc1ccccc1)C(N)=O`, the IC50 at Renin [1] and against Renin (Canis familiaris) was above 1000 nM throughout. At Renin [2], this molecule gave a Ki of 580 nM.
As for `CC(C)C[C@H](NC(=O)C[C@H](O)[C@H](CC1CCCCC1)NC(=O)[C@H](Cc1c[nH]cn1)NC(=O)[C@H](Cc1ccccc1)NC(=O)OC(C)(C)C)C(=O)N[C@@H](Cc1ccccc1)C(N)=O` (HELM PEPTIDE1{[CC(C)(C)OC(=O)[*:2]].F.H.[O=C(C[C@H](O)[C@H](CC1CCCCC1)N[*:1])[*:2]].L.F.[am]}$$$$V2.0), the values for the IC50 on Renin [1] and on Renin (Canis familiaris) were 2.2 nM and 13 nM, respectively. Affinity at Renin [2] was put at a Ki of 0.88 nM.
As for `CC(C)CC(=O)N[C@@H](Cc1c[nH]cn1)C(=O)N1CCC[C@H]1C(=O)N[C@@H](Cc1ccccc1)C(=O)N[C@@H](Cc1c[nH]cn1)C(=O)N[C@@H](CC(C)C)[C@@H](O)CC(=O)N[C@@H](CC(C)C)C(=O)N[C@@H](Cc1ccccc1)C(N)=O` (HELM PEPTIDE1{[CC(C)CC(=O)[*:2]].H.P.F.H.[CC(C)C[C@H](N[*:1])[C@@H](O)CC(=O)[*:2]].L.F.[am]}$$$$V2.0), the values for the Ki in the test filed under Mus musculus, on Pepsin A and on Rhizopuspepsin were 14 nM, 27 nM and 200 nM, respectively.
Take `CC(C)CC(=O)N[C@@H](Cc1c[nH]cn1)C(=O)N1CCC[C@H]1C(=O)N[C@@H](Cc1ccccc1)C(=O)N[C@@H](Cc1c[nH]cn1)C(=O)N[C@@H](CC1CCCCC1)C(O)CC(=O)N[C@@H](CC(C)C)C(=O)N[C@@H](Cc1ccccc1)C(N)=O` (some centres not stated) (HELM PEPTIDE1{[CC(C)CC(=O)[*:2]].H.P.F.H.[O=C(CC(O)[C@H](CC1CCCCC1)N[*:1])[*:2]].L.F.[am]}$$$$V2.0): the results for the Ki in the test filed under Mus musculus, at Pepsin A and on Rhizopuspepsin were 2.1 nM, 28 nM and 230 nM, respectively.
Turning to `CC(C)C[C@H](NC(=O)C[C@H](O)[C@H](CC1CCCCC1)NC(=O)[C@H](Cc1c[nH]cn1)NC(=O)[C@H](Cc1ccccc1)NC(=O)OC(C)C)C(=O)N[C@@H](Cc1ccccc1)C(N)=O` (HELM PEPTIDE1{[CC(C)OC(=O)[*:2]].F.H.[O=C(C[C@H](O)[C@H](CC1CCCCC1)N[*:1])[*:2]].L.F.[am]}$$$$V2.0), the IC50 on Renin [1] turned out to be 5.1 nM; against Renin (Canis familiaris), 20 nM. Besides, the Ki at Renin [2] amounted to 1.1 nM.
As for `CCOC(=O)N[C@@H](Cc1ccccc1)C(=O)N[C@@H](Cc1c[nH]cn1)C(=O)N[C@@H](CC1CCCCC1)[C@@H](O)CC(=O)N[C@@H](CC(C)C)C(=O)N[C@@H](Cc1ccccc1)C(N)=O` (HELM PEPTIDE1{[CCOC(=O)[*:2]].F.H.[O=C(C[C@H](O)[C@H](CC1CCCCC1)N[*:1])[*:2]].L.F.[am]}$$$$V2.0), the IC50 against Renin [1] came to 0.76 nM; against Renin (Canis familiaris), 9.5 nM. Further, at Renin [2], the Ki was 0.52 nM.
Molecule `CC(C)C[C@H](NC(=O)C[C@H](O)[C@H](CC(C)C)NC(=O)[C@H](Cc1c[nH]cn1)NC(=O)COc1ccccc1)C(=O)N[C@@H](Cc1ccccc1)C(N)=O` (HELM PEPTIDE1{[O=C(COc1ccccc1)[*:2]].H.[CC(C)C[C@H](N[*:1])[C@@H](O)CC(=O)[*:2]].L.F.[am]}$$$$V2.0) registered a Ki at Renin [2] of 4100 nM.

The values above are taken from ChEMBL document CHEMBL1122863, “Renin inhibitors. Syntheses of subnanomolar, competitive, transition-state analogue inhibitors containing a novel analogue of statine” (J Med Chem, 1985).
